# Spn DPM-DC inh – S. pneumoniae DPM-DC inhibition | purified DPM-DC, PK/LDH coupled NADH fluorescence | calls only at 10 µM | 65,000 compounds, 0.49% hits;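 active = the 320 compounds with the highest percent inhibition in the single-dose primary screen, excluding strongly autofluorescent ones, cut at about 32% in these data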;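 also: kinetic rate of NADH fluorescence loss reporting ADP formed by the decarboxylase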
# Ec RNAP inh – inhibitors of Escherichia coli RNA polymerase. P0A8V2. E. coli RNA polymerase, fluorescence transcription assay. inhibition, %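 (tested at 10 µM)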. 62,000 compounds, 0.2% hits. AID 559; in the data active = inhibition above about 20%;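 also: 0% = enzyme without compound and 100% = no enzyme blank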
# AP complement – orthogonal test for alternative complement pathway inhibitors; Human serum alternative complement pathway, LPS-coated ELISA, C3 deposition; tested in compound mixtures; inhibition, % at 5 µM; 62,000 compounds, 0.08% hits;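 active = inhibition above 30% in each of the two pooled mixtures holding the compound, so the lower value exceeds 30%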;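 also: 0% = serum in Mg-EGTA without compound and 100% = EDTA serum blank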
#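 Test system: human serum alternative complement pathway, C3 deposition on LPS-coated wells; also added: Plate-bound LPS; doses: 5 µM per compound in ten-compound mixtures; schedule: 1 h at 37 °C; detection: Anti-C3 ELISA, OD 450 nm; evaluation: percent inhibition of C3 deposition onto LPS; repeats: two pool placements per compound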
# Spn PMK inh – inhibitors of Streptococcus pneumoniae phosphomevalonate kinase | purified PMK, PK/LDH-coupled NADH absorbance 340 nm | inhibition, % at 10 µM | 65,000 compounds, 0.49% hits | AID 539;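 active = top-ranked compounds by inhibition in the single 10 µM screen, taking a fixed number of the strongest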;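 also: 0% = full reaction with DMSO carrier and 100% = background rate without enzyme reaction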
# TNAP act mid DEA – human TNAP activation, intermediate phosphate acceptor | purified TNAP, CDP-star luminescence, 100 mM DEA, 30 min; stronger effect = higher value; scale: 0 levamisole-inhibited, 1 vehicle-only enzyme | AID 813 | P05186 | activation factor at 20 µM | 64,000 tested, under 10 active;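 active = activation factor of at least 2 at 20 µM, relative to controls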
# Target sequence (P05186 whole entry, looked up): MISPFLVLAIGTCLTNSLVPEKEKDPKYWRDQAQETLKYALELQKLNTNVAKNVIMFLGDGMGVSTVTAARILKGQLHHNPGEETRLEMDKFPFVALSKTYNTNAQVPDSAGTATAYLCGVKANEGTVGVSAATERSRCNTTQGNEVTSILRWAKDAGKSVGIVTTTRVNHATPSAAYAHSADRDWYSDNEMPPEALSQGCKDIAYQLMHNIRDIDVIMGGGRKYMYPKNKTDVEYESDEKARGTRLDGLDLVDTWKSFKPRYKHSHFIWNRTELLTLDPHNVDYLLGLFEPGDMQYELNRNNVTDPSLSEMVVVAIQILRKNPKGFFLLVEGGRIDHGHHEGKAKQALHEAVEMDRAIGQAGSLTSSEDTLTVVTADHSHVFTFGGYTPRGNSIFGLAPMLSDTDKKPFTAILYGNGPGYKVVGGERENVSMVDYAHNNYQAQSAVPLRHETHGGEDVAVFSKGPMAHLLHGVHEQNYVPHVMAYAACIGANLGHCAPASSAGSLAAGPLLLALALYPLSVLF
# MK inhibit – S. pneumoniae mevalonate kinase inhibition. purified MK, PK/LDH-coupled NADH absorbance 340 nm. inhibition, % at 10 µM. 65,000 compounds, 0.48% hits;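 active = ranked among the strongest by inhibition in the single 10 µM screen, a fixed top-ranked set picked for dose follow-up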
# The depositor's hits bear a star; i = inactive; · = no result given; + = active, no number. The list is not random: actives were taken first. Their share in the collection is about 1.5%.
SMILES,Spn DPM-DC inh,Ec RNAP inh,AP complement,Spn PMK inh,TNAP act mid DEA,MK inhibit
CC(=O)NC(CCS(C)(=O)=O)C(=O)Nc1cccc(C)c1C (stereo not drawn),i,5,-2,8,0.8,7
CC(OC(=O)c1cc2sccc2n1C)C(=O)NCC1CCCO1 (stereo not drawn),i,-1,25,22,0.9,0
Cc1ccc(-c2n[nH]c(=S)n2C)cc1,i,6,11,9,0.7,6
Cn1cccc1Cc1nnc(SCC(=O)NCc2ccc(F)cc2)n1-c1ccc(F)cc1,i,-11,-21,17,1,+
Cc1cc(NC(=O)CSc2cn(CCNC(=O)c3ccccc3)c3ccccc23)no1,i,3,13,18,0.9,10
COCCCNC(=O)C1CCN(S(=O)(=O)N(CC(C)C)CC(C)C)CC1,i,1,18,8,1,1
Cc1ccc(-c2cc(C(F)F)n3ncc(C(=O)NCc4ccco4)c3n2)cc1,·,-8,0,2,0.9,6
CCOCCCNC(=O)C1CCN(S(=O)(=O)CC)CC1,i,0,11,25*,0.8,0
COc1ccc(-c2n[nH]c(=S)n2C2CCCCC2)cc1,i,1,14,0,0.9,3
Cc1ccc2c(C)nc(Nc3nc(CSc4nnnn4-c4ccccc4)cc(=O)[nH]3)nc2c1,i,6,7,8,1,4
COc1cc2c(cc1OC)-c1cc(NCc3ccccn3)nc(=O)n1CC2,·,9,2,17,0.9,52*
COC(=O)c1ccc(Cn2cnc3c(sc4nc(N5CCOCC5)c5c(c43)CCCC5)c2=O)o1,i,9,·,6,0.9,5
COc1cc(-c2nc3cnccc3n2C)cc(OC)c1OC,+,7,-4,19,1,0
OCCN(Cc1ccccc1)Cc1cccc(F)c1,i,7,6,0,0.8,45*
COc1ccc(CN2CCCCC2C(=O)Nc2ccc(OC)c(OC)c2)cc1OC (stereo not drawn),i,8,9,7,1,5
Cc1nc2oc3c(NCC4CCCO4)ncnc3c2c2c1COC(C)(C)C2 (stereo not drawn),+,7,2,2,0.9,0
Cc1ccc(C(=O)NCCn2cc(SCC(=O)Nc3cc(C)on3)c3ccccc32)cc1,i,3,32*,4,0.9,2
CC(=O)c1ccc(Oc2ncnc3sccc23)c(CN2CCOCC2)c1,i,·,1,25*,0.9,0
O=C(O)CCn1nnc(-c2cccs2)n1,+,2,-20,13,0.9,0
COc1ccc(Cn2c(=O)[nH]c3cc(C(=O)NCCCN4CCCC4=O)ccc3c2=O)cc1,i,-10,9,13,0.9,8
Cc1cccc(C)c1NC(=O)C(c1ccccc1)N1CCN(C(=O)c2ccco2)CC1 (stereo not drawn),+,6,-7,18,1,0
COc1ccccc1N/C(N)=N/c1nc(CSc2ccc(C)cc2)cc(=O)[nH]1,i,4,11,12,1,11
CCOc1ccc(-c2nnc(-c3ccncc3)o2)cc1,+,5,17,8,0.9,14
O=C(O)c1ccc(S(=O)(=O)NC2CCCc3ccccc32)cc1 (stereo not drawn),i,2,21,17,1,0
CCC(=O)N1CCc2cc(Br)cc(S(=O)(=O)N3CCN(c4ccccn4)CC3)c21,i,6,21,0,0.9,7
SMILES,Spn DPM-DC inh,Ec RNAP inh,AP complement,Spn PMK inh,TNAP act mid DEA,MK inhibit
CN(C(=O)c1ccncc1)C1CC(C)(C)N(O)C(C)(C)C1,i,21*,-7,8,0.9,0
O=C(COc1ncnc2ccccc12)NCCC1=CCCCC1,i,-12,-7,0,1,0
CCOC(=O)CCn1c2nc(C)cc(C)c2c(=O)n1-c1ccccc1,·,3,14,64*,0.9,3
CC(NS(=O)(=O)c1ccc(F)cc1)C(c1cccs1)N1CCN(C)CC1 (stereo not drawn),i,21*,-9,16,0.9,0
CCCCNC(=O)c1ccc2nc(-c3ccco3)c(-c3ccco3)nc2c1,+,9,24,7,0,17
C[C@]12CC[C@@H]3c4ccc(OS(=O)(=O)O)cc4CC[C@H]3[C@@H]1CCC2=O,i,8,6,+,0.9,6
CCOc1nc(SCCOc2ccccc2)nc(N(C)C)n1,i,6,13,0,0.9,9
COc1cccc(NC2=NC3(CCCCC3)N=C(N)N2)c1,i,3,2,2,1,2
Cc1ccc(NC(=O)N(CCCN2CCOCC2)Cc2cc3cc4c(cc3[nH]c2=O)OCO4)cc1,+,7,-2,15,0.9,15
FC(F)(F)c1cccc(CN2CCCCCC2)c1,i,·,6,5,0.9,45*
CC1=C(C(=O)Nc2cccc(C)n2)C(c2ccc3c(c2)OCO3)C2=C(CC(c3ccco3)CC2=O)N1 (stereo not drawn),i,0,6,3,1,1
CC(=O)c1sc(N2C(=O)c3oc4ccccc4c(=O)c3C2c2ccc(C)o2)nc1C (stereo not drawn),i,-2,19,3,0.9,6
CCOCCCNC(=O)C1CCN(S(=O)(=O)N(CC(C)C)CC(C)C)CC1,i,12,9,26*,0.9,0
CCc1ccc(CCC(=O)Nc2ccc(C)c(C)c2)o1,+,12,2,10,0.7,10
COc1cccc2cc(C(=O)N3CCc4ccccc4C3)c(=O)oc12,i,9,11,9,0.9,5
O=C(C1CCN(S(=O)(=O)c2cccc3cccnc23)CC1)N1CCN(c2ccc(Cl)cc2)CC1,i,-2,23,15,0.9,3
COC(=O)c1cn(-c2ccccc2)nc1C(=O)OC,i,5,4,19*,0.9,2
COC(=O)C1=CNC=C(C(=O)OC)C1c1ccc(C(=O)OC)cc1,·,-5,15,14,1,4
C/C(=N\n1nnnc1Nc1ccccc1)c1ccc(N)cc1,i,6,8,17,0.8,0
S=c1[nH]nc(-c2ccccc2)n1CC1CCCO1 (stereo not drawn),i,9,14,4,0.9,11
Cc1ccc(C)c(-n2c(N)c(C(N)=O)sc2=S)c1,i,40*,7,3,1,10
Cc1noc(C)c1CSc1nnc2scc(-c3ccc(Cl)cc3)n12,i,5,-4,0,0.8,1

# Screening results from PubChem BioAssay.
